Experimental findings from PubChem BioAssay AID504825 (Southern Research Specialized Biocontainment Screening …, 2011) are described below.

For the assay, the system named is HEp-2 viability, luminescence (CellTiter-Glo). Nature of the assay: HEp-2 cell cytotoxicity, dose response, cytotoxicity control for RSV antiviral project, synthesized compounds, set 10 (AID 504825). The method, boiled down: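 Controls: Cell-only wells, 100% reference | Assay system: Uninfected HEp-2 human cells, compound cytotoxicity | Input: 10,595 HEp-2 cells per well | Measured by: CellTiter-Glo luminescence | Repeats: Triplicate | Buffer or medium: DMEM/F12 | Schedule: 6 d compound exposure, 37 °C | Evaluation: % viability and CC50, 4-parameter fit | Dosing: 8-point twofold dilution series, 0.5% DMSO final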
For `COc1ccc(C)c(NC(=O)[C@@H]2CCCN2S(=O)(=O)c2cccc3cccnc23)c1`, the half-maximal cytotoxic concentration (CC50) (usually the concentration giving 50% cytotoxicity) was 47.7 µM.
Take `Cc1ccc(NC(=O)[C@@H]2CCCN2S(=O)(=O)c2cccc3cccnc23)c(C)c1`: the CC50 is 29 µM.
The figure for `Cc1cc(NC(=O)[C@@H]2CCCN2S(=O)(=O)c2cccc3cccnc23)n(C(C)(C)C)n1` is 55.1 µM.
